Results reported in ChEMBL document CHEMBL1141231, “Discovery and development of a new class of potent, selective, orally active oxytocin receptor antagonists” (J Med Chem, 2005).
In brackets after ≈: the same amount, converted by molar mass. Where a SMILES comes first, the peptide text is derived from it. Bridges are numbered along the chain shown (N, C = ends). [ ]: non-standard residue; d: D form. Orn = NCCC[C@H](N)C(=O)O; Mpa = O=C(O)CCS

Legend:
[1] = biological target: T1, Vasopressin V1a receptor (Homo sapiens, UniProt P37288); settings: HEK293-EBNA, at 10 µM
Target sequence in this assay (P37288 whole entry, looked up): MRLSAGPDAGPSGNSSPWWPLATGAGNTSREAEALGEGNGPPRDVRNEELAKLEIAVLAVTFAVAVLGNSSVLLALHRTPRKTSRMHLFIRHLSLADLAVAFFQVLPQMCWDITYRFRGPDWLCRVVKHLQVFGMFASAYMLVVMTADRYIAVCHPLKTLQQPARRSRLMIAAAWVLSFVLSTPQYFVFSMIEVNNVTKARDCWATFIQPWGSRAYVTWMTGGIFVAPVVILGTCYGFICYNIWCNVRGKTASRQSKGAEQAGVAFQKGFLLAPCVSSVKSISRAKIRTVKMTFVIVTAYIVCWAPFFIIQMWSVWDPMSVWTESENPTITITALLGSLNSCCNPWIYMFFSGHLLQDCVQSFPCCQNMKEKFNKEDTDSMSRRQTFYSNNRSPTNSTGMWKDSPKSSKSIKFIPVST

[2] = biological target: T2, Oxytocin receptor (Homo sapiens) (UniProt P30559); experiment: Displacement of [125I]OVTA antagonist from human oxytocin receptor expressed in HEK293-EBNA cells at 10 uM; type: cell-based
T2 sequence (whole entry): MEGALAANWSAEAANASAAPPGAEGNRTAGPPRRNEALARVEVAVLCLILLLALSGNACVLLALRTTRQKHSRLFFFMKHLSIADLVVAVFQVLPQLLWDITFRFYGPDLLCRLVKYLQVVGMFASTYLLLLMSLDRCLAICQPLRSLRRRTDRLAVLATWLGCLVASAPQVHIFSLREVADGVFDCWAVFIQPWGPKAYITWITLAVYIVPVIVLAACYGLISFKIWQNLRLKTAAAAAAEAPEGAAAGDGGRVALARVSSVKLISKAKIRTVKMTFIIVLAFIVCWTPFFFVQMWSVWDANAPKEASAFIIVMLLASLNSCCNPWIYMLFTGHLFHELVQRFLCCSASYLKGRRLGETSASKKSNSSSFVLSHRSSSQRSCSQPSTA

[3] = biological target: T3, Oxytocin receptor (Rattus norvegicus) (UniProt P70536); experiment: Inhibition of oxytocin-induced uterine contractions in nonpregnant rats administered at 30 mg/kg, po; type: functional, organism-based; parameters: dose 30 mg/kg
T3 sequence (whole entry): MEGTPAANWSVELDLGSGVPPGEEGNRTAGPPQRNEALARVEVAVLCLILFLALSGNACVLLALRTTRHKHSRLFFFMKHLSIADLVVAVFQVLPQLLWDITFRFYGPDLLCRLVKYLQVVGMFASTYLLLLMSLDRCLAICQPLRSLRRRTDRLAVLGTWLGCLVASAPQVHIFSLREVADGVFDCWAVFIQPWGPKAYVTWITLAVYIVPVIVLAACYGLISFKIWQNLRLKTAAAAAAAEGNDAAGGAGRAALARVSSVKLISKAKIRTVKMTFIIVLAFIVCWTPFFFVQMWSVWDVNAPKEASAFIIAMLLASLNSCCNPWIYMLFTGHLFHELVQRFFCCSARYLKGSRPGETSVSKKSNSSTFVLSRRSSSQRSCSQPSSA
Outline: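 Anaesthetized nonpregnant rats dosed orally by esophagus cannulation with a solution in NP3S, PEG/saline or saline. Uterine intraluminal pressure AUC is read versus vehicle. The value is the maximum inhibition within a 3 h interval after OT administration.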

[4] = biological target: T1, Vasopressin V1a receptor; experiment: Displacement of [125I]LVA antagonist from human vasopressin 1a receptor expressed in HEK293-EBNA cells; type: cell-based
Target sequence in this assay (P37288 whole entry): as the sequence (P37288 whole entry, looked up) above

[5] = Stability of compound in presence of rat liver microsomes; type: ADME
Outline: (§1)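 Liver microsomes (human or rat) at final […] in 0.1 M phosphate pH 7.4 with compound at final 40 µM (1% DMSO), preincubated at 37 °C; reaction started with 1 mM NADPH; stopped with cold acetonitrile at 0, 20 and 60 min.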

[6] = biological target: T4, Oxytocin receptor (Homo sapiens, UniProt P30559); experiment: Inhibitory activity against human Oxytocin induced intracellular Calcium mobilization in human Oxytocin receptor transfected HEK293-EBNA cells; type: functional, cell-based
T4 sequence (P30559 whole entry): T2 sequence (whole entry)

[7] = biological target: T4, Oxytocin receptor; experiment: biochemical; type: cell-based, HEK293-EBNA
[8] = biological target: T3, Oxytocin receptor (Rattus norvegicus); experiment: Inhibition of oxytocin-induced uterine contractions in nonpregnant rats administered at 10 mg/kg, iv; type: functional, organism-based; parameters: dose 10 mg/kg
Outline: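 Anaesthetized nonpregnant rats; compound given as a solution by iv infusion in NP3S, PEG/saline or saline. Uterine intraluminal pressure AUC is read relative to the third OT injection. Inhibition is taken versus vehicle values at 5 min after OT administration.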

[9] = system: Liver microsomes; experiment: Stability of compound in presence of human liver microsomes; type: ADME, Microsome
Outline: as §1

[10] = biological target: T5, Oxytocin receptor (Rattus norvegicus, UniProt P70536); experiment: Displacement of [125I]OVTA antagonist from rat oxytocin receptor expressed in HEK293-EBNA cells; type: cell-based
T5 sequence (P70536 whole entry): T3 sequence (whole entry)

[11] = Inhibitory activity against cytochrome P450; type: ADME
Outline: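 Baculovirus/insect-cell expressed CYP isoforms incubated with compound at several concentrations in 1% DMSO plus isoform-specific fluorogenic substrate; fluorescence after a fixed reaction time used to compute % inhibition and IC50.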

[12] = biological target: T3, Oxytocin receptor (Rattus norvegicus); experiment: In vivo efficacy against oxytocin-induced uterine contractions in nonpregnant rats administered iv; type: functional, organism-based
Outline: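 Anaesthetized nonpregnant rats; compound given as a solution by iv infusion in NP3S, PEG/saline or saline. Contractions read as AUC of intraluminal uterine pressure over 35 min, relative to the third OT injection, and expressed as % inhibition versus a vehicle group. ED50 is taken from a dose-response curve of peak inhibition values.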

[13] = organism: Homo sapiens; experiment: Selectivity for human vasopressin V1a receptor over human oxytocin receptor
[14] = Solubility in aqueous medium; type: physicochemical
[15] = Solubility in saline; type: physicochemical
[16] = biological target: Cytochrome P450 2C9 (Homo sapiens, UniProt P11712); experiment: Inhibitory activity against cytochrome P450 2C9 isoform
Chain of Cytochrome P450 2C9 (P11712 whole entry, canonical isoform): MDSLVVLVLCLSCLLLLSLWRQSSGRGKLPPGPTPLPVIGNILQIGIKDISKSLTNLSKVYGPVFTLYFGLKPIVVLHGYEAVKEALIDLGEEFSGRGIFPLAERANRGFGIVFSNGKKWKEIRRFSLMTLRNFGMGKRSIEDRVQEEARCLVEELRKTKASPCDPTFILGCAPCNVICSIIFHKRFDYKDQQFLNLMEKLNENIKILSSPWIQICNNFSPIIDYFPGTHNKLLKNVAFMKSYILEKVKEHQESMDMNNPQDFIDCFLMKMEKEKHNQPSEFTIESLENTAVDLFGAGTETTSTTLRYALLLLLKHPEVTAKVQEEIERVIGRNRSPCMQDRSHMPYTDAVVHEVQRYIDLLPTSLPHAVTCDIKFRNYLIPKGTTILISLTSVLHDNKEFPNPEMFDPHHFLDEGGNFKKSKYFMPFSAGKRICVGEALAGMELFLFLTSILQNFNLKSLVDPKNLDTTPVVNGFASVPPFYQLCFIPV

[17] = biological target: Vasopressin V2 receptor (Homo sapiens, UniProt P30518); experiment: Displacement of [125I]LVA antagonist from human vasopressin 2 receptor expressed in HEK293-EBNA cells; type: cell-based
Chain of Vasopressin V2 receptor (P30518 whole entry): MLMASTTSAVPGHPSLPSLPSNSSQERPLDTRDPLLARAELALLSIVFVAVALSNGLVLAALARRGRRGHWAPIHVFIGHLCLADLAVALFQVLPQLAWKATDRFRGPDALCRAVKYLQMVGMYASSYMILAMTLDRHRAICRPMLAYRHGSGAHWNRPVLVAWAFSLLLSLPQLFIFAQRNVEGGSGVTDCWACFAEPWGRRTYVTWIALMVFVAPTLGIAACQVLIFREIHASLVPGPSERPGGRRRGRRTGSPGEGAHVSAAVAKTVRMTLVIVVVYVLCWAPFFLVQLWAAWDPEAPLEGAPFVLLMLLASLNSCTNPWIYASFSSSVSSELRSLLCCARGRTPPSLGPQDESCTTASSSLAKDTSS

[18] = Oral bioavailability in rat; type: ADME, organism-based; settings: in vivo
[19] = biological target: Cytochrome P450 2C19 (Homo sapiens, UniProt P33261); experiment: Inhibitory activity against cytochrome P450 2C19 isoform; type: ADME
Chain of Cytochrome P450 2C19 (P33261 whole entry, canonical isoform): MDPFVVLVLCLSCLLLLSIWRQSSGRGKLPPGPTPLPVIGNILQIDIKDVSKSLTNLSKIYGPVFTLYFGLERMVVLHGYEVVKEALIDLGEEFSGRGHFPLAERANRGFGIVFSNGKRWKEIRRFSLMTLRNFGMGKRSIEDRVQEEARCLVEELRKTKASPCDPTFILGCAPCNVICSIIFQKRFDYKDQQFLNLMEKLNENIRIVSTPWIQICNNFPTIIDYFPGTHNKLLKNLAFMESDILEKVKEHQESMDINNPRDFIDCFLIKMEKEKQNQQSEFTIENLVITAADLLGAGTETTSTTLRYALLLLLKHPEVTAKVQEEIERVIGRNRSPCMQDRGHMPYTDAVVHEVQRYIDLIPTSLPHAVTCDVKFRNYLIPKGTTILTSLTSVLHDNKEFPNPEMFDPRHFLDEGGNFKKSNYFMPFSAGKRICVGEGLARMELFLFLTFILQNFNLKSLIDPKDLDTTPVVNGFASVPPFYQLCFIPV
Outline: (§2)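 Baculovirus/insect-cell-expressed CYP isoforms are incubated with a specific fluorogenic substrate and several compound concentrations in 1% DMSO. Fluorescence of the product after a defined reaction time gives % inhibition at each concentration and the IC50.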

[20] = Dissociation constant of the compound; type: physicochemical
[21] = system: Rattus norvegicus; experiment: Inhibition of spontaneous uterine contraction in late-term pregnant rats at 30 mg/kg, po
[22] = biological target: Cytochrome P450 3A4 (Homo sapiens, UniProt P08684); experiment: Inhibitory activity against cytochrome P450 3A4 isoform; type: ADME
Chain of Cytochrome P450 3A4 (P08684 whole entry, canonical isoform): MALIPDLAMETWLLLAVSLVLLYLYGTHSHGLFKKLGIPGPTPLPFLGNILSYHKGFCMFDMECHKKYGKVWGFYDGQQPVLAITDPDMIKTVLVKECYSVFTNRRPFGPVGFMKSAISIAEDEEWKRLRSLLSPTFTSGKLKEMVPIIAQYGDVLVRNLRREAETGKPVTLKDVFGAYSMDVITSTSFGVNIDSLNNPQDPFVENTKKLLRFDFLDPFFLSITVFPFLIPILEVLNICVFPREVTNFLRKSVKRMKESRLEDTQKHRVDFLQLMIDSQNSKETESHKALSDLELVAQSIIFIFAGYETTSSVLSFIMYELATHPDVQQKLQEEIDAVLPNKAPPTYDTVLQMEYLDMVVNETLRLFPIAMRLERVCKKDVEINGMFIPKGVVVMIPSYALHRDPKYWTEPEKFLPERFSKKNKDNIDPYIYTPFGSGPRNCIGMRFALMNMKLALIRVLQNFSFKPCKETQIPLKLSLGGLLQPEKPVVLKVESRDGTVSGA
Outline: as §2

[23] = aqueous medium, read-out: Solubility

Structure (SMILES) | inhibition [1] | inhibition [2] | Ki [4] | Ki [7] | Ki [10] | Ratio Ki [13] | further results
CCOc1ccc(S(=O)(=O)N(CC(=O)NN)c2ccc(C)cc2)cc1 | < 50% | < 50% |  |  |  |  | 
Cc1ccc(N(CC(=O)Nc2cccc(Cl)c2C)S(C)(=O)=O)cc1 | < 50% | < 50% |  |  |  |  | 
CCOc1ccc(S(=O)(=O)N(CC(=O)N/N=C2\C(=O)Nc3ccccc32)c2ccc(C)cc2)cc1 |  |  |  |  |  | 100 | inhibition [8]: 49.9%; ED50 [12]: 10 mg/kg
O=C(CN(CCc1ccccc1)S(=O)(=O)c1ccccc1)N1CCc2ccccc2C1 | < 50% | < 50% |  |  |  |  | 
Cc1ccc(N(CC(=O)N/N=C/c2ccccc2Cl)S(=O)(=O)c2ccccc2)cc1 | < 50% | < 50% |  |  |  |  | 
COc1ccccc1/C=N/NC(=O)CN(c1ccc(C)cc1)S(=O)(=O)c1ccccc1 | < 50% | < 50% |  |  |  |  | 
CN(C)CCCOc1ccc(S(=O)(=O)N(CC(=O)N/N=C2\C(=O)NC(=O)c3ccccc32)c2ccc(Cl)cc2)cc1 |  |  | 730 nM | 1.6 nM | 2.7 nM | 456 | solubility [14, 23]: 580 µg/mL (≈ 970 µM); metabolised [5]: 89%; solubility [15]: 2 µg/mL (≈ 3.34 µM); IC50 [6]: 15 nM; inhibition [8]: 39.8%; MET [9]: 91%; IC50 [11]: > 1000 nM
CC(C)CCN(CC(=O)N1CCc2ccccc2C1)S(=O)(=O)c1ccccc1 | < 50% | < 50% |  |  |  |  | 
COCCOCCOc1ccc(S(=O)(=O)N(CC(=O)N/N=C2\C(=O)Nc3ccccc32)c2ccc(Cl)cc2)cc1 |  |  | 511 nM | 3 nM | 12 nM | 176 | solubility [14, 23]: < 1 µg/mL; metabolised [5]: 89%; solubility [15]: < 1 µg/mL; IC50 [16]: 330 nM; IC50 [6]: 7 nM; inhibition [8]: 23.3%; MET [9]: 79%
Cc1ccc(N(CC(=O)N/N=C/c2ccccc2F)S(=O)(=O)c2ccccc2)cc1 | < 50% | < 50% |  |  |  |  | 
CCOc1ccc(S(=O)(=O)N(CC(=O)OC)c2ccc(C)cc2)cc1 | < 50% | < 50% |  |  |  |  | 
O=C(CN(c1ccc(Cl)cc1)S(=O)(=O)c1ccc(CCCO)cc1)N/N=C1\C(=O)Nc2ccccc21 |  |  | 615 nM | 4.1 nM |  | 150 | solubility [14, 23]: < 1 µg/mL; metabolised [5]: 31%; IC50 [19]: 50 nM; solubility [15]: < 1 µg/mL; IC50 [16]: 345 nM; IC50 [6]: 32 nM; MET [9]: 34%
COc1ccc(N(CC(=O)Nc2cccc(Cl)c2C)S(=O)(=O)c2ccccc2)cc1Cl | < 50% | < 50% |  |  |  |  | 
CCOc1ccc(C[C@H]2NC(=O)CCSSC[C@@H](C(=O)N3CCC[C@H]3C(=O)N[C@@H](CCCN)C(=O)NCC(N)=O)NC(=O)[C@H](CC(N)=O)NC(=O)[C@H]([C@@H](C)O)NC(=O)[C@H]([C@@H](C)CC)NC2=O)cc1 [ATOSIBAN] ([Mpa][dY](Et)ITNCP[Orn]G-NH2; disulfide 1-6) |  |  | 0.63 nM | 27 nM | 76 nM |  | IC50 [6]: 59 nM
CCOc1ccc(S(=O)(=O)N(CC(=O)N/N=C2\C(=O)Nc3ccncc32)c2ccc(Cl)cc2)cc1 |  |  | 3610 nM | 64 nM |  | 56 | pKa [20]: 4.4
CN(C)CCCOc1ccc(S(=O)(=O)N(CC(=O)N/N=C2\C(=O)Nc3ccncc32)c2ccc(Cl)cc2)cc1 |  |  | 618 nM | 115 nM | 140 nM | 5 | metabolised [5]: 41%; IC50 [6]: 840 nM; inhibition [8]: 23.8%; MET [9]: 20%; IC50 [11]: > 1000 nM
CCN(CC)C(=O)CN(c1ccc(OC)cc1)S(=O)(=O)c1ccccc1 | < 50% | < 50% |  |  |  |  | 
O=C(CN(c1ccc(Cl)cc1)S(=O)(=O)c1ccccc1)Nc1ccccc1 | < 50% | < 50% |  |  |  |  | 
CNCCCC12CCC(c3ccccc31)c1ccccc12.Cl [MAPROTILINE HYDROCHLORIDE] |  |  |  |  |  |  | solubility ([14]; buffer): 580 µg/mL; solubility [15]: 2 µg/mL

Further lines, with some results ahead:

inhibition [1] | inhibition [2] | Ki [4] | Ki [7] | Ki [10] | Ratio Ki [13] | Structure (SMILES) | further results
 |  | 65 nM | 1.1 nM | 4.6 nM | 59 | CN(C)CCCOc1ccc(S(=O)(=O)N(CC(=O)N/N=C2\C(=O)Nc3ccccc32)c2ccc(Cl)cc2)cc1 | inhibition [3]: 22%; metabolised [5]: 26%; IC50 [6]: 14 nM; inhibition [8]: 67.4%; MET [9]: 0%; IC50 [11]: > 1000 nM; ED50 [12]: 7.5 mg/kg
 |  | 176 nM | 2.1 nM | 15 nM | 84 | CN(C)CCOc1ccc(S(=O)(=O)N(CC(=O)N/N=C2\C(=O)Nc3ccccc32)c2ccc(Cl)cc2)cc1 | IC50 [6]: 59 nM
 |  | 1410 nM | 14 nM | 25 nM |  | CCOc1ccc(S(=O)(=O)N(CC(=O)NN=C2C(=O)Nc3ccccc32)c2ccc(C)cc2)cc1 | solubility [14, 23]: < 1 µg/mL; solubility [15]: < 1 µg/mL; Ki [17]: 2500 nM; IC50 [6]: 30 nM; bioavailability [18]: 6%
 |  | 94 nM | 0.9 nM |  | 102 | O=C(CCc1ccc(S(=O)(=O)N(CC(=O)N/N=C2\C(=O)Nc3ccccc32)c2ccc(Cl)cc2)cc1)NCCCO | solubility [14, 23]: < 1 µg/mL; solubility [15]: < 1 µg/mL
 |  | 42 nM | 0.65 nM | 0.67 nM | 65 | CN(C)CCCNC(=O)CCc1ccc(S(=O)(=O)N(CC(=O)N/N=C2\C(=O)Nc3ccccc32)c2ccc(Cl)cc2)cc1 | inhibition [3]: 35%; metabolised [5]: 0%; inhibition in vivo at 30 mg/kg [21]: 29.3%; inhibition [8]: 72%; MET [9]: 18%; IC50 [11]: > 1000 nM; ED50 [12]: 1.4 mg/kg
 |  | 582 nM | 7 nM | 25 nM | 84 | O=C(CN(c1ccc(Cl)cc1)S(=O)(=O)c1ccc(NCCN2CCOCC2)cc1)N/N=C1\C(=O)Nc2ccccc21 | metabolised [5]: 40%; IC50 [22]: 310 nM; MET [9]: 73%
 |  | 133 nM | 0.9 nM | 8 nM | 148 | O=C(CN(c1ccc(Cl)cc1)S(=O)(=O)c1ccc(OCCN2CCOCC2)cc1)N/N=C1\C(=O)Nc2ccccc21 | inhibition [3]: 30%; metabolised [5]: 21%; inhibition [8]: 43%; MET [9]: 57%; IC50 [11]: > 1000 nM; ED50 [12]: 9.4 mg/kg
 |  | 1180 nM | 7 nM | 33 nM | 171 | COCCOc1ccc(S(=O)(=O)N(CC(=O)N/N=C2\C(=O)Nc3ccccc32)c2ccc(Cl)cc2)cc1 | solubility [14, 23]: < 1 µg/mL; solubility [15]: < 1 µg/mL
